ChEMBL document CHEMBL4732243, “Design, synthesis, and structure activity relationship analysis of new betulinic acid derivatives as potent HIV inhibitors” (Eur J Med Chem, 2021)

Columns and labels:
MT4 = experiment: Cytotoxicity against human MT4 cells assessed as reduction in cell viability incubated for 2 days by CytoTox-Glo cytotoxicity assay; assay type: cell-based; details: mt4, 48 h, time 2 day
How it was run: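 Mock-infected MT-4 cells cultured 2 days with a range of compound concentrations. Viability measured by CytoTox-Glo, following the kit protocol, as percent viable cells. CC50 is the concentration giving a 50% reduction in cell viability.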

[1] = test system: Human immunodeficiency virus 1; experiment: Antiviral activity against HIV-1 NL4-3 infected in human MT4 cells assessed as reduction in p24 gag protein incubated for 4 days by ELISA; assay type: functional, organism-based; details: Human immunodeficiency virus 1, NL4-3, MT4, 96 h
How it was run: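 MT-4 cells infected with HIV-1 NL4-3 at MOI 0.01, serial compound concentrations, in 96-well format. Supernatant p24 antigen measured by capture ELISA on day 4 post-infection. IC50 is the concentration that inhibits NL4-3 replication by 50%. Bevirimat run in parallel as the reference.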

Structure (SMILES) | CC50 (MT4) [nM] | IC50 ([1]; read-out: IC50) [nM] | IC50 ([1]; read-out: pIC50 (converted)) [nM]
C=C(C)[C@@H]1CC[C@]2(C(=O)N3CCN(C(=O)/C=C/c4cc(OC)c(OC)c(OC)c4)CC3)CC[C@]3(C)[C@H](CC[C@@H]4[C@@]5(C)CC[C@H](OC(=O)CC(C)(C)C(=O)O)C(C)(C)[C@@H]5CC[C@]43C)[C@@H]12 | > 2000 | 41 | 40.7
C=C(C)[C@@H]1CC[C@]2(C(=O)N3CCN(C(=O)/C=C/c4ccc5[nH]ccc5c4)CC3)CC[C@]3(C)[C@H](CC[C@@H]4[C@@]5(C)CC[C@H](OC(=O)CC(C)(C)C(=O)O)C(C)(C)[C@@H]5CC[C@]43C)[C@@H]12 | > 2000 | 50 | 50.1
C=C(C)[C@@H]1CC[C@]2(C(=O)N3CCN(C(=O)CC(C)(C)C(=O)O)CC3)CC[C@]3(C)[C@H](CC[C@@H]4[C@@]5(C)CC[C@H](ON6CCN(C(=O)CC(C)(C)C(=O)O)CC6)C(C)(C)[C@@H]5CC[C@]43C)[C@@H]12 | > 2000 | 14 | 14.1
C=C(C)[C@@H]1CC[C@]2(C(=O)N3CCN(C(=O)/C(=C/c4ccc5c(c4)OCO5)CC)CC3)CC[C@]3(C)[C@H](CC[C@@H]4[C@@]5(C)CC[C@H](OC(=O)CC(C)(C)C(=O)O)C(C)(C)[C@@H]5CC[C@]43C)[C@@H]12 | > 2000 | 130 | 129
C=C(C)[C@@H]1CC[C@]2(C(=O)N3CCN(C(=O)/C=C/c4c[nH]c5ccccc45)CC3)CC[C@]3(C)[C@H](CC[C@@H]4[C@@]5(C)CC[C@H](OC(=O)CC(C)(C)C(=O)O)C(C)(C)[C@@H]5CC[C@]43C)[C@@H]12 | > 2000 | 69 | 69.2
C=C(C)[C@@H]1CC[C@]2(C(=O)N3CCN(C(=O)/C=C/c4cccc(O)c4)CC3)CC[C@]3(C)[C@H](CC[C@@H]4[C@@]5(C)CC[C@H](OC(=O)CC(C)(C)C(=O)O)C(C)(C)[C@@H]5CC[C@]43C)[C@@H]12 | > 2000 | 53 | 52.5
C=C(C)[C@@H]1CC[C@]2(C(=O)N3CCN(C(=O)/C=C/c4ccc5c(c4)CCO5)CC3)CC[C@]3(C)[C@H](CC[C@@H]4[C@@]5(C)CC[C@H](OC(=O)CC(C)(C)C(=O)O)C(C)(C)[C@@H]5CC[C@]43C)[C@@H]12 | > 2000 | 67 | 67.6
C=C(C)[C@@H]1CC[C@]2(C(=O)N3CCN(C(=O)/C=C/c4cccc(OCc5cccc([N+](=O)[O-])c5)c4)CC3)CC[C@]3(C)[C@H](CC[C@@H]4[C@@]5(C)CC[C@H](OC(=O)CC(C)(C)C(=O)O)C(C)(C)[C@@H]5CC[C@]43C)[C@@H]12 | > 2000 | 580 | 575
C=C(C)[C@@H]1CC[C@]2(C(=O)N3CCN(C(=O)/C(C)=C/c4ccc5c(c4)OCO5)CC3)CC[C@]3(C)[C@H](CC[C@@H]4[C@@]5(C)CC[C@H](OC(=O)CC(C)(C)C(=O)O)C(C)(C)[C@@H]5CC[C@]43C)[C@@H]12 | > 2000 | 57 | 57.5
C=C(C)[C@@H]1CC[C@]2(C(=O)N3CCN(C(=O)/C=C/c4ccc(OCOC)cc4)CC3)CC[C@]3(C)[C@H](CC[C@@H]4[C@@]5(C)CC[C@H](OC(=O)CC(C)(C)C(=O)O)C(C)(C)[C@@H]5CC[C@]43C)[C@@H]12 | > 2000 | 200 | 200
C=C(C)[C@@H]1CC[C@]2(C(=O)N3CCN(C(=O)/C=C/c4csc5ccccc45)CC3)CC[C@]3(C)[C@H](CC[C@@H]4[C@@]5(C)CC[C@H](OC(=O)CC(C)(C)C(=O)O)C(C)(C)[C@@H]5CC[C@]43C)[C@@H]12 | > 2000 | 180 | 182
C=C(C)[C@@H]1CC[C@]2(C(=O)N3CCN(C(=O)/C=C/c4ccc(OC)c(Cl)c4)CC3)CC[C@]3(C)[C@H](CC[C@@H]4[C@@]5(C)CC[C@H](OC(=O)CC(C)(C)C(=O)O)C(C)(C)[C@@H]5CC[C@]43C)[C@@H]12 | > 2000 | 130 | 129
C=C(C)[C@@H]1CC[C@]2(C(=O)N3CCN(C(=O)c4cc5cc(OC)ccc5[nH]4)CC3)CC[C@]3(C)[C@H](CC[C@@H]4[C@@]5(C)CC[C@H](OC(=O)CC(C)(C)C(=O)O)C(C)(C)[C@@H]5CC[C@]43C)[C@@H]12 | > 2000 | 53 | 52.5
C=C(C)[C@@H]1CC[C@]2(C(=O)N3CCN(C(=O)/C=C/c4cn(C)c5ccccc45)CC3)CC[C@]3(C)[C@H](CC[C@@H]4[C@@]5(C)CC[C@H](OC(=O)CC(C)(C)C(=O)O)C(C)(C)[C@@H]5CC[C@]43C)[C@@H]12 | > 2000 | 140 | 141
